Screening data as filed in PubChem.
GPR7 antagonist – GPR7 receptor antagonists, primary screen, cell-based, fluorescence, single concentration; Neuropeptides B/W receptor type 1 (Homo sapiens), P48145; GPR7-expressing cells, fluorescence antagonist assay; inhibition, % at 4.4 µM; 290,000 tested, 1.1% active; in the data active = inhibition above about 16%, passing the limit was not always enough;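 also: cells stimulated with the agonist NPW; 0% = agonist with vehicle and 100% = vehicle without agonist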
TAAR1 agonist – human TAAR1 agonists, primary screen, Fluo-8 calcium fluorescence, CHO RD-HGA16 cells. vehicle wells 0%, saturating PEA agonist 100%. activation, % at 3 µM. 360,000 tested, 0.99% active;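 active = activation above the mean activation of all test compounds in the run plus 3 SD, cut at about 38% in these data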
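Assay system – CHO-derived RD-HGA16 cells with stable Gα16 and human TAAR1 · Compound dosing – one-point dosing at 3 µM (nominal) · Incubation – 17-24 h seeding, 75 min 37 °C dye, 30 min RT · Measured by – kinetic Fluo-8 calcium fluorescence · Control set – DMSO vehicle as 0%, PEA at EC100 as 100% · Repeats – single well for each compound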
TAAR1 antag – human TAAR1 antagonists, primary screen, Fluo-8 calcium fluorescence, CHO RD-HGA16 cells; Trace amine-associated receptor 1 (Homo sapiens), Q96RJ0; antagonist; inhibition, % at 3 µM; 360,000 tested, 1.5% active;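 active = inhibition above a per-plate cutoff, the mean inhibition of test compounds on that plate plus 3 SD, cut at about 49% in these data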;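 also: 0% = DMSO plus EC80 beta-PEA response and 100% = DMSO alone without agonist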
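Test system: hTAAR1-expressing CHO RD-HGA16 cells, Gα16-coupled; Probe or stimulus: EC80 β-phenethylamine stimulus; Compound dosing: single nominal final test compound concentration of 3 µM; Timing: 140 s kinetic read after compound, 140 s after agonist; Signal: Fluo-8 calcium-sensitive fluorescence; Measure: % inhibition of agonist calcium response; Controls: DMSO and EC80 PEA controls.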
TRPML3 agonist – human TRPML3 channel agonists, primary screen, cell-based, HEK293 TRPML3-YFP, Fluo-8 calcium fluorescence, 3 µM | 220,000 tested, 0.29% active | 100% = the carbachol control signal | AID 1448, 2008 | Mucolipin-3 (Homo sapiens), Q8TDD5 | activation, % at 3 µM;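 active = activation above its plate's cutoff, the mean activation of the plate's test wells plus 3 SD, cut at about 12% in these data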;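 also: 0% = DMSO only wells and 100% = carbachol wells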
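system = HEK293 cells stably carrying human TRPML3-YFP | doses = one concentration, 3 µM nominal, 0.3% DMSO | timing = dye loading 1 h 37 °C then 30 min ambient, 125 s read | detection = Fluo-8 calcium dye fluorescence, ex 470-495, em 515-575 nm | benchmarks = high control carbachol 87 µM, low control DMSO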
zfTRPN1 agonist – zebrafish TRPN1 channel agonists, primary screen, cell-based, HEK293, calcium fluorescence | HEK293 zebrafish TRPN1-YFP, Fluo-8 calcium fluorescence; 100% = response to 87 µM carbachol | activation, % at 3 µM | 220,000 tested, 0.18% active | transient receptor potential cation channel N1 (TRPN1/NompC), Danio rerio;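 active = activation above its plate's cutoff, the mean activation of test wells on that plate plus 3 SD, cut at about 19% in these data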;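 also: 0% = DMSO alone and 100% = 87 µM carbachol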
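Material: zebrafish TRPN1-YFP in HEK293 cells. Doses: one dose of 3 µM, 0.3% DMSO. Incubation: dye 1 h 37 °C plus 30 min RT. Measured by: intracellular calcium fluorescence with Fluo-8.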
LANA-H2B inh – blockers of LANA interaction with H2A/H2B – biochemical, FP readout, HTS, primary screen; Protein LANA1 (Human herpesvirus 8 type P (isolate GK18)), Q9QR71; cell-free LANA-H2A/H2B peptide, fluorescence polarization; inhibition, % (concentration not given with the values); 320,000 tested, 0.6% active; AID 2629, 2010; in the data active = inhibition mostly above about 10%, no sharp cut-off; inactive = mostly below about 6.7%
Target sequence (Q9QR71 whole entry, looked up): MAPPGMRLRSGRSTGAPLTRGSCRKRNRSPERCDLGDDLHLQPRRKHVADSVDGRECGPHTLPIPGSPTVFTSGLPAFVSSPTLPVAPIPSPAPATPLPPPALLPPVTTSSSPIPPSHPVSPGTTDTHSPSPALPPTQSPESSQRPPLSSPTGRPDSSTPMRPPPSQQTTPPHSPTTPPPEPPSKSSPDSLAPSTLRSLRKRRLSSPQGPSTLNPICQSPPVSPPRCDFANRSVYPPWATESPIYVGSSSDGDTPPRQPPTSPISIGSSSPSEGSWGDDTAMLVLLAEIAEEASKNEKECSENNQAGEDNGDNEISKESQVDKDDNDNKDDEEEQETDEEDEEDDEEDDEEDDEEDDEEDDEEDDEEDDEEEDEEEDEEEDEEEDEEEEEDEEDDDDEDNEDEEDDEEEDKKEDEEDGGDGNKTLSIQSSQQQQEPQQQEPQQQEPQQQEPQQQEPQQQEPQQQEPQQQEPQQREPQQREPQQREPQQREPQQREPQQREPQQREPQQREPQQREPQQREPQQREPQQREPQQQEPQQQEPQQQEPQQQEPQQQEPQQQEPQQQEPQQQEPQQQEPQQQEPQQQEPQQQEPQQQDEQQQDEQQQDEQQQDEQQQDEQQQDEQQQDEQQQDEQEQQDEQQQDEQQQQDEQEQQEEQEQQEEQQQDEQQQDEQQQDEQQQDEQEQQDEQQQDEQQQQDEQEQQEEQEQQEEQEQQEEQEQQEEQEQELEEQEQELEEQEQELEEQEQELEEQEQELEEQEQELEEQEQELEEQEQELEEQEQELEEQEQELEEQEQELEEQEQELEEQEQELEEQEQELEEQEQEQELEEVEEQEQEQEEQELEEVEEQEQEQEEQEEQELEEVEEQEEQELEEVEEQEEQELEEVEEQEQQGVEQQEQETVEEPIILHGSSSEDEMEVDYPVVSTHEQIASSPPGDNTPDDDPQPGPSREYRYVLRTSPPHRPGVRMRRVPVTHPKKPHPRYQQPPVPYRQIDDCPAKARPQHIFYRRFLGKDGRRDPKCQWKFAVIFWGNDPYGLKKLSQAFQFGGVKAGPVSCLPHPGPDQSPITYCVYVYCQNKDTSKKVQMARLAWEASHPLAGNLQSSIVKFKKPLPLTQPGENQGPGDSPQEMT
TRPN1 counter – zebrafish TRPN1 channel agonists, counter-screen for TRPML3 agonist project, cell-based, HEK293 TRPN1-YFP, Fluo-8 calcium | shares compounds with TRPML3 agonist | 310 tested, 10% active | Fluo-8 calcium fluorescence; scaled: carbachol wells 100%, DMSO wells 0% | activation, % at 3 µM;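 active = mean activation over replicates above a set limit taken from the earlier TRPN1 channel primary screen, cut at about 19% in these data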;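 also: 100% = carbachol and 0% = 0.3% DMSO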
TRPML3 ag conf – human TRPML3 channel agonists, confirmation, cell-based, HEK293 TRPML3-YFP, Fluo-8 calcium, triplicate | Fluo-8 calcium fluorescence; 100% set by carbachol, 0% by DMSO | 310 tested, 80% active | activation, % at 3 µM | shares compounds with TRPML3 agonist | AID 1526, 2009;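 active = activation above a set limit derived from the earlier primary screen, cut at about 12% in these data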
* hit, by the source's call; . = no result given. An excerpt weighted towards active compounds, which were near 3.4% of everything screened.

SMILES	GPR7 antagonist	TAAR1 agonist	TAAR1 antag	TRPML3 agonist	zfTRPN1 agonist	LANA-H2B inh	TRPN1 counter	TRPML3 ag conf
COc1ccc(/C(N)=N/OC(=O)CN(C)S(=O)(=O)c2ccccc2)cc1	-5	7	10	106*	4	.	2	40*
COC(=O)C1(C(C[N+](=O)[O-])c2ccco2)C(=O)NCC1c1ccccc1 (stereo not given)	-9	2	-20	17*	0	6	2	23*
Cc1ccc(-c2csc(C(O)c3ccc(F)c(F)c3)n2)cc1C (stereo not given)	.	1	-9	.	.	.	.	.
Cc1ccc(S(=O)(=O)N2CCc3ccccc3C2CN2C(=O)c3ccccc3C2=O)cc1 (stereo not given)	1	14	17	22*	1	3	-1	13*
Cc1cc(C)c(S(=O)(=O)c2c(C)cccc2C)c(OCC(C)C)n1	1	3	-11	12*	0	-1	0	43*
CCOC(=O)C1(C)CCN1C(=O)c1cc(F)ccc1C (stereo not given)	.	1	7	.	.	.	.	.
Cc1ccc(S(=O)(=O)N(CC(=O)N2CCCCC2)c2cccc(C)c2)cc1	-6	1	6	127*	0	1	2	139*
COc1ccc(S(=O)(=O)N2CCOCC2)cc1NC(=O)c1ccc(S(=O)(=O)N(C)c2ccccc2OC)cc1	.	3	3	.	.	.	.	.
CN(CC(=O)Nc1ccccc1Br)C(=O)c1ccc(COc2ccccc2)cc1	-7	3	22	.	.	-4	.	.
Cc1nc(NC(=O)c2csc3ccccc23)sc1C	-4	11	13	18*	-2	-3	1	28*
COc1ccc(S(=O)(=O)N2CCC(C)CC2)cc1Br	-10	16	5	66*	0	-2	-1	106*
NS(=O)(=O)c1ccc(OCCCN2CCC(C(O)(c3ccccc3)c3ccccc3)CC2)cc1	.	6	-4	.	.	.	.	.
CC1=NN(c2ccccc2)C(c2ccco2)C1 (stereo not given)	.	0	-3	.	.	.	.	.
Cc1ccc2cccc(OC(=O)c3cccnc3Oc3ccccc3)c2n1	.	1	-12	.	.	.	.	.
Cc1ccc(Cl)cc1N1CCN(S(=O)(=O)N2CCCCC2)CC1	23*	8	1	30*	-1	-6	-2	111*
Cc1ccc(S(=O)(=O)N2CCC(C)CC2)cc1[N+](=O)[O-]	-11	3	24	93*	-1	.	1	87*
O=S(=O)(NCc1ccccc1)c1ccc(Cl)cc1	11	11	-6	-2	-2	1	.	.
COc1ccc(CCNC(=O)CS(=O)Cc2nc(-c3ccccc3F)oc2C)cc1OC (stereo not given)	-8	2	0	.	.	0	.	.
CC1=CC(=O)C(C(C)C)=C/C1=N/OS(=O)(=O)c1ccccc1	81*	20	43	19*	16	3	14	23*
COC(=O)[C@]12C[C@H](CC(=O)NCc3ccc(OC)c(OC)c3)C(=O)N(Cc3ccccc3)C1=C[C@H](C(C)(C)C)O[C@@H]2C	.	0	-14	.	.	.	.	.
CC(C)(C)c1ccc(OCCNC(=S)Nc2ccccc2)cc1	-12	6	16	0	0	-2	.	.
COc1ccc(S(=O)(=O)N2CCCC2)c(Cl)c1Cl	-9	4	-1	11*	-1	-4	0	4
O=C(N/N=C/c1ccc(OCC(=O)N2CCCCC2)cc1)c1ccccc1	9	7	-6	0	1	0	.	.
O=C1c2cccc3c(N4CCCCC4)ccc(c23)C(=O)N1CCO	0	31	23	13*	8	49*	18	10
O=C(Nc1cccc(OCC(=O)N2CCOCC2)c1)c1ccc(C(F)(F)F)cc1	-6	5	13	.	.	1	.	.
SMILES	GPR7 antagonist	TAAR1 agonist	TAAR1 antag	TRPML3 agonist	zfTRPN1 agonist	LANA-H2B inh	TRPN1 counter	TRPML3 ag conf
CCCCNC(=O)C[C@H]1C[C@@]2(C(=O)OC)C(=C[C@H](C(C)(C)C)O[C@@H]2C)N(Cc2ccc3c(c2)OCO3)C1=O	.	-2	0	.	.	.	.	.
C[C@@H]1CNCCN1c1ccc(N2CCS(=O)(=O)CC2)c(C#N)c1	.	0	2	.	.	.	.	.
O=C1C=C(NC2=CC3OC(c4ccccc4)OCC3OC2=O)CCC1 (stereo not given)	-3	2	-3	30*	1	.	1	1
C#CCN(Cc1ccco1)C(=O)c1nnc2c3cc(OC)ccc3n(S(=O)(=O)c3ccc(OC)cc3)c2n1	.	0	-8	.	.	.	.	.
Cc1cc(C)c(C(=O)c2ccc(C(=O)N(C(C)C)C(C)C)cc2)c(C)c1	-2	12	7	18*	-2	-2	4	74*
Cc1ccc(N(C)S(=O)(=O)c2ccc(C)cc2)cc1	-6	0	1	49*	-1	-3	-3	25*
Cc1cc(-c2ccccc2)nc(Oc2cccc(C(F)(F)F)c2)c1S(C)(=O)=O	-1	0	-21	-1	1	-1	.	.
COC(=O)CN(c1cc(Cl)ccc1OC)S(=O)(=O)c1ccc(C)cc1	-9	-2	12	70*	-2	-3	-1	61*
O=S(=O)(Nc1ccccc1N1CCCCC1)c1ccc(F)cc1	-13	16	-18	31*	-3	-4	-2	78*
Cc1cc(N2CCOCC2)nc(N)n1	10	3	-10	12*	10	-1	9	7
C=CCN1[C@H](C)[C@H](c2ccccc2)Oc2cc(Br)ccc2S1(=O)=O	.	-1	5	.	.	.	.	.
O=S(=O)(NC1CCCCC1N1CCOCC1)c1ccc(Cl)cc1 (stereo not given)	8	0	16	129*	0	1	5	151*
COc1ccc(C(=O)Nc2ccc(S(=O)(=O)N3CCCCC3C)cc2)c(OC)c1OC (stereo not given)	-1	1	14	70*	1	1	1	83*
Cc1cc(C)cc(N(CC(=O)N2CCOCC2)S(=O)(=O)c2ccccc2)c1	0	5	-8	35*	1	-2	0	46*
